This is an account of results in ChEMBL document CHEMBL3784931, “Synthesis and evaluation of novel angiotensin II receptor 1 antagonists as anti-hypertension drugs” (Bioorg Med Chem, 2016).

Calls of active or inactive are those of the source. The calls are words filed in the database; no cut-off is given here.

Experiment [1] relates to Rattus norvegicus. The experiment can be described thus: Antihypertensive activity in spontaneous hypertensive rat model assessed as reduction in mean blood pressure at 10 mg/kg, po administered for 2 hrs. It counts as functional, organism-based. A digest of the protocol:
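Male SHRs were randomized, n = 6 per group. Compound was suspended in DMSO/oleic acid (1:4) and given by oral gavage; vehicle controls got the same volume of solvent. SBP and DBP were recorded in conscious animals by noninvasive tail-artery manometry. MBP = (SBP − DBP)/3 + DBP. Data are mean ± SEM, with p < 0.05 taken as significant.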

Experiment [2] has as its target T1, Type-1 angiotensin II receptor A (Rattus norvegicus, UniProt P25095).
T1 sequence (P25095 whole entry): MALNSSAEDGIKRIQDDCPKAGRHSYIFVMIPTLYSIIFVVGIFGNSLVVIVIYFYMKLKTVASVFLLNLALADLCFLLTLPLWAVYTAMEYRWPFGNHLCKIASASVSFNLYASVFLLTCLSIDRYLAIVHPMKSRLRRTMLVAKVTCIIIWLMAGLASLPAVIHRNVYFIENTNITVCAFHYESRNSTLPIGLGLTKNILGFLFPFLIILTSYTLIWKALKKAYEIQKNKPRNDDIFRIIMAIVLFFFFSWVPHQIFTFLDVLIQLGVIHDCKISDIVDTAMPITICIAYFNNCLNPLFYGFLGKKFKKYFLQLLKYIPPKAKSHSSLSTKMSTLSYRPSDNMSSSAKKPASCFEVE
In words: Displacement of [125I]-Ang II from Angiotensin 2 type-1A receptor in rat vascular smooth muscle cells after 150 mins by gamma counting method. A digest of the protocol:
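Rat vascular smooth muscle cells (passages 3–6) were seeded at 10⁶ cells/well and grown at 37 °C in 5% CO₂. Nonspecific binding was taken with 1 µM Ang II. Cells were washed three times, lysed 10 min in 0.1 M NaOH, and bound radioactivity was gamma counted.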
Background: Displacement assays read how much labelled ligand stays bound in the presence of the test substance.

On to `CCCCc1nc(Cl)c(CO)n1Cc1ccc(-c2ccccc2-c2nnn[nH]2)cc1`, for which, in experiment [1], the outcome was Active.
Regarding `CCCCc1nc(Cl)c(C=O)n1Cc1ccc(-c2ccccc2-c2noc(=O)[nH]2)cc1`, in experiment [2], the IC50 is 4.32 nM and the Ki turned out to be 3.13 nM.

A word on the IC50: it is the concentration at which inhibition is half-maximal. A low value points to greater potency in that assay. A word on the Ki: it is the equilibrium dissociation constant of an inhibitor or competing ligand from its target.
